Values after ≈ are worked out from the molar mass of the structure shown. Blank lines part the entries; values can stand above or below the compound they belong to.
Columns and labels:
[1] = Physiologically based absorption modeling; design: species or system rat
[2] = Transwell transport study in MDCK-MDR1 monolayer; assay type: in vitro ADME, canine; conditions: dog
Summary of the method: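 MDCK-MDR1 cells were seeded at 5 × 10^5 cells/well on 0.4 µm polycarbonate inserts and cultured 7 d; medium was changed every other day, then daily after day 4. Only monolayers with TEER above 140 ohms were used. Monolayers were equilibrated 30 min in HBSS at 37 °C. […] Receiver samples were taken at 15–120 min for HPLC. Papp = (ΔR/Δt)/(S·C0), with S 4.71 cm2; the efflux ratio was calculated from Papp.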

[3] = Dissolution study; assay type: physicochemical; conditions: different pH media, 150 mg AG in 1000 ml, 75 rpm, 37 °C, up to 60 min
Summary of the method: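 USP-type paddle method (Ch.P 2015 Apparatus II) at 75 rpm and 37 ± 0.5 °C. Medium was 1000 ml of distilled water, 0.1 mol/l HCl, pH 6.8 phosphate buffer or 1% SDS. Pure compound or formulations were added at 150 mg compound-equivalent. Aliquots were drawn at 5, 10, 15, 20, 30, 45 and 60 min and replaced with fresh medium. Samples were filtered through 0.45 µm and assayed by HPLC.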

[4] = Saturated solubility of AG-CDs binary formulations; assay type: physicochemical; conditions: distilled water
Summary of the method: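 Binary complexes were made by grinding. γ-CD was dissolved in distilled water, compound added at 1:1 or 1:2 molar ratio, and the mix ground 2 h to a paste. The paste was dried at 50 °C under vacuum, pulverised and passed through an 80-mesh sieve.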

[5] = cited from earlier work
[6] = In vivo pharmacokinetic study after oral administration; design: species or system Sprague-Dawley rats; conditions: male, Sprague-Dawley, rat, plasma, 40 mg/kg
[7] = tested on: MDCK-MDR1 cells; experiment: Cellular uptake of AG with P-gp inhibitors; assay type: cell-based, canine; conditions: 100 µM AG, 200 µM γ-CD, 1% P-gp inhibitor, 37 °C, 90 min
Summary of the method: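 MDCK-MDR1 cells were grown in DMEM with 10% heat-inactivated FBS and 1% penicillin/streptomycin at 37 °C, 5% CO2. Cells were seeded at 5 × 10^5 cells/well and left to adhere overnight. At 80% confluence they were exposed for 90 min at 37 °C to 100 µM test compound, with or without 200 µM γ-CD plus 1% Tween 80, TPGS, P407 or Cremophor EL. Cells were washed three times in ice-cold PBS, lysed in 1% Triton X-100, and intracellular compound was measured by HPLC. […] Triplicates, mean ± SD.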

[8] = three-compartment model fitted to 5 mg/kg i.v. data of ref 35

Dissolution rate (constant) ([1]; fitted to dissolution test result, pH 6.8 PBS): 8.87 mL/h/mg | Central (compartment volume) [1, 8]: 1460 mL | K10 [1, 8]: 0.7518 h⁻¹ | K12 [1, 8]: 1.29 h⁻¹ | K13 [1, 8]: 4.5125 h⁻¹ | K21 [1, 8]: 0.27 h⁻¹ | K31 [1, 8]: 7.0938 h⁻¹ | Periperal_2 (compartment volume) [1, 8]: 1000 mL | Peripheral_1 (compartment volume) [1, 8]: 6000 mL | Papp A→B at 120 min, 20 µM [2]: 0.47 ± 0.04 ×10⁻⁶ cm/s | Papp B→A at 120 min, 20 µM [2]: 4.9 ± 0.05 ×10⁻⁶ cm/s | efflux ratio at 120 min, 20 µM [2]: 10.4 | AG released (dissolution) [3]: 17% | solubility [4]: 74.6 µg/mL (≈ 213 µM) | AUC(0-inf) [6]: 426 ± 76.8 ng·h/mL | AUC(0-t) [6]: 351 ± 56.5 ng·h/mL | Cmax [6]: 57.8 ± 14.8 ng/mL | Tmax [6]: 1.33 ± 0.52 h | half-life [6]: 583 ± 82.8 min | k el [6]: 2e-05 s⁻¹
Compound: C=C1CC[C@@H]2[C@](C)(CO)[C@H](O)CC[C@@]2(C)[C@@H]1C/C=C1/C(=O)OC[C@H]1O [AG, Andrographolide]
Unbound fraction (plasma) [5]: 0.35

Compound: D-α-Tocopherol polyethylene glycol succinate [TPGS]
Cellular uptake of AG [7]: 1.04 nmol/mg protein
